In ChEMBL document CHEMBL5661977, “BI 6727, a Polo-like kinase inhibitor with improved pharmacokinetic profile and broad antitumor activity” (Clin Cancer Res, 2009):
Active and inactive are the calls of the source. No cut-off for these calls is given here.

Key:
NCI-H460 [1] = test: Antimitotic activity against human NCI-H460 cells assessed as accumulation of monopolar spindles at 100 nmol/L incubated for 24 hrs by immunofluorescence analysis; assay type: functional, cell-based
Summary of the method: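 NCI-H460 cells on chamber slides were treated next day for 24 h with inhibitor or 0.1% DMSO vehicle. They were fixed and permeabilized with 4% formaldehyde/Triton X-100 for 5 min at RT, then stained with anti-tubulin and anti-phospho-Ser10 histone H3 (1:500 in PBS/2% BSA) plus DAPI 0.05 µg/mL. Imaged by fluorescence microscopy.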

[2] = Cmax in Wistar rat at 30 mg/kg, po by HPLC-MS/MS analysis; assay type: ADME, organism-based; conditions: in vivo
Summary of the method: (§1)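 Single oral gavage of BI 6727 suspended in 0.5% hydroxyethyl-cellulose (10 mL/kg) to female nude mice or male Wistar rats. EDTA plasma levels measured over time by HPLC-MS/MS with internal standard. AUC0-24 by trapezoidal rule. Parameters from noncompartmental analysis.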

HCT-116 [3] = test: Antitumor activity against human HCT-116 cells xenografted in BomTac:NMRI-Foxn1nu mouse assessed as early apoptosis at 40 mg/kg, iv 24 hrs after administration by tunel staining based immunohistochemistry analysis; assay type: functional, organism-based
Summary of the method: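 Female nude mice bore s.c. HCT 116 tumors (~200 mm³) and received a single i.v. 40 mg/kg dose or vehicle (n=3 per group per time). Tumor, small intestine and large intestine were taken at 6, 24 and 48 h. Frozen sections were stained for pSer10 histone H3 (immunoperoxidase) or by TUNEL. Positive area was calculated as % of tumor cell area; Student's t test.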

[4] = AUC (0 to infinity) in Wistar rat at 10 mg/kg, iv by HPLC-MS/MS analysis; assay type: ADME, organism-based; conditions: in vivo
Summary of the method: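 Single i.v. dose: male Wistar rats (n=4) by 5-min infusion, female nude mice (n=3). EDTA plasma was sampled at various times and extracted with internal standard, NaOH, methanol/formic acid and acetonitrile. Analysis by LC-MS/MS (ESI+, C18, ammonium acetate pH 4.0/acetonitrile gradient). Noncompartmental parameters; AUC by trapezoidal rule.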

HCT-116 [5] = test: Antitumor activity against human HCT-116 cells xenografted in BomTac:NMRI-Foxn1nu mouse assessed as T/C at 30 mg/kg, iv administered once a week upto 6 weeks relative to control; assay type: functional
Summary of the method: (§2)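 Female nude mice bore s.c. HCT 116 (2×10^6 cells), NCI-H460 (1×10^6 cells) or serially transplanted CXB1 tumor pieces. At ~50–100 mm³, mice were randomized into groups of 10 and dosed i.v. (0.1 N HCl/saline) or by gavage (0.5% hydroxyethyl-cellulose) at 10 mL/kg. Calipers read thrice weekly, volume = length×width²×π/6. T/C from median volumes on the last day.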

HCT-116 [6] = test: Antitumor activity against human HCT-116 cells xenografted in BomTac:NMRI-Foxn1nu mouse assessed as T/C at 50 mg/kg, po administered once a week upto 6 weeks relative to control; assay type: functional; summary of the method: as §2
[7] = Drug uptake in human HCT-116 cells xenografted in BomTac:NMRI-Foxn1nu mouse plasma at 35 mg/kg, iv measured after 1 hrs by HPLC-MS/MS analysis; assay type: ADME, organism-based
Summary of the method: (§3)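 Female nude mice bearing s.c. HCT 116 xenografts (2 × 10⁶ cells), n = 3 per time point, given a single i.v. dose. Tumor, organs and EDTA plasma collected at 1, 8, 24, 48, 96 and 168 h. Tissue extracts and plasma analysed by HPLC-MS/MS. Tissue nmol/mg converted to nmol/L assuming density 1.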

[8] = Drug uptake in human HCT-116 cells xenografted in BomTac:NMRI-Foxn1nu mouse plasma at 35 mg/kg, iv measured after 168 hrs by HPLC-MS/MS analysis; assay type: ADME, organism-based; summary of the method: as §3
NCI-H460 [9] = test: Antimitotic activity against human NCI-H460 cells assessed as inhibition of cell proliferation incubated for 72 hrs by Alamar blue based fluorescence spectrophotometric analysis; assay type: functional; conditions: NCI-H460, 72 h
Summary of the method: (§4)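 Cancer cell lines were cultured per supplier instructions and exposed to various inhibitor concentrations for 72 h. Growth was read as Alamar blue conversion by fluorescence. EC50 (50% growth inhibition) was extrapolated from the dose-response curve fit.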

[10] = Clearance in Wistar rat at 10 mg/kg, iv by HPLC-MS/MS analysis; assay type: ADME, organism-based; conditions: in vivo
Summary of the method: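 Male Wistar Crl:WI (Han) rats, n = 4, given a single 5-min i.v. infusion. BI 6727 measured in EDTA plasma at various times after the infusion started, by HPLC-MS/MS with internal standard. Parameters came from noncompartmental analysis. Terminal half-life was taken from the last two time points after i.v. dosing.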

HCT-116 [11] = test: Antitumor activity against human HCT-116 cells xenografted in BomTac:NMRI-Foxn1nu mouse assessed as tumor regression at 25 mg/kg, iv administered twice a week on consecutive days; assay type: functional, organism-based; summary of the method: as §2
HL-60 = test: Antimitotic activity against human HL-60 cells assessed as inhibition of cell proliferation incubated for 72 hrs by Alamar blue based fluorescence spectrophotometric analysis; assay type: functional; conditions: HL-60, 72 h; summary of the method: as §4
[12] = Oral bioavailability in BomTac:NMRI-Foxn1nu mouse at 50 mg/kg by HPLC-MS/MS analysis; assay type: ADME, organism-based; conditions: in vivo; summary of the method: as §1
NCI-H460 [13] = test: Antimitotic activity against human NCI-H460 cells assessed as increase in the sub-G1 phase at 100 nmol/L incubated for 48 hrs by PI staining based flow cytometric analysis; assay type: functional, cell-based
Summary of the method: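 Log-phase NCI-H460 cells were treated with 0.1% DMSO or inhibitor (dose series for 24 h; 100 nmol/L time course at 0, 24, 48, 72 h). Cells were fixed in 80% ethanol, permeabilized with 0.25% Triton X-100 for 5 min, then given 0.1% RNase plus 10 µg/mL propidium iodide for 20 min at RT. DNA content was read by flow cytometry.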

HCT-116 [14] = test: Antitumor activity against human HCT-116 cells xenografted in BomTac:NMRI-Foxn1nu mouse assessed as T/C at 20 mg/kg, iv administered twice a week upto 6 weeks relative to control; assay type: functional; summary of the method: as §2
HCT-116 [15] = test: Antitumor activity against human HCT-116 cells xenografted in BomTac:NMRI-Foxn1nu mouse assessed as T/C at 20 mg/kg, iv administered once a week upto 6 weeks relative to control; assay type: functional; summary of the method: as §2
HCT-116 [16] = test: Antitumor activity against human HCT-116 cells xenografted in BomTac:NMRI-Foxn1nu mouse assessed as T/C at 25 mg/kg, iv administered twice a week upto 6 weeks relative to control; assay type: functional; summary of the method: as §2
[17] = AUC (0 to 24 hrs) in human HCT-116 cells xenografted in BomTac:NMRI-Foxn1nu mouse at 25 mg/kg, iv administered twice a week upto 6 weeks by HPLC-MS/MS analysis; assay type: ADME, organism-based; conditions: in vivo, 1008 h
HCT-116 [18] = test: Antitumor activity against human HCT-116 cells xenografted in BomTac:NMRI-Foxn1nu mouse assessed as T/C at 25 mg/kg, po administered twice a week upto 6 weeks relative to control; assay type: functional; summary of the method: as §2
[19] = Half life in BomTac:NMRI-Foxn1nu mouse at 35 mg/kg, iv by HPLC-MS/MS analysis; assay type: ADME, organism-based; conditions: in vivo
Summary of the method: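 Female nude mice, n = 3, single i.v. dose (vehicle 0.1 N HCl diluted with 0.9% NaCl, 10 mL/kg). BI 6727 measured in EDTA plasma at several times by HPLC-MS/MS with internal standard. Parameters came from noncompartmental analysis. Terminal half-life was taken from the last two time points after i.v. dosing.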

With `CC[C@@H]1C(=O)N(C)c2cnc(Nc3ccc(C(=O)N[C@H]4CC[C@H](N5CCN(CC6CC6)CC5)CC4)cc3OC)nc2N1C(C)C` [VOLASERTIB] the Activity (NCI-H460 [1]) was “Active”, the Cmax [2] was 2200 nM and the Activity (HCT-116 [3]) was “Active”. The AUC(0-inf) [4] was 30 µM·h, the T/C (HCT-116 [5]) was 3% and the T/C (HCT-116 [6]) was 2%. For the same compound, the concentration at 1 h [7] was 7000 nM, the concentration at 168 h [8] was 8 nM and the EC50 (NCI-H460 [9]) was 21 nM. The clearance [10] was 8.9 mL/min/kg, the Activity (HCT-116 [11]) was “Active” and the EC50 (HL-60) was 32 nM. The bioavailability [12] was 41%, the Activity (NCI-H460 [13]) was “Active” and the T/C (HCT-116 [14]) was 1%. For the same compound, the T/C (HCT-116 [15]) was 9%, the T/C (HCT-116 [16]) was 0.3% and the AUC [17] was 75 µM·h. It also gave a T/C (HCT-116 [18]) of 2% and a half-life [19] of 46 h.
